Measured values from different studies.
Target: Serine/threonine-protein kinase TBK1 (TBK1, Homo sapiens, UniProt Q9UHD2)

With CCCS(=O)(=O)Nc1ccc(F)c(C(=O)c2c[nH]c3ncc(-c4ccc(Cl)cc4)cc23)c1F the inhibition was under 10% (enzyme activity, inhibitor; 1 µM).
The remaining binding of C[C@H](c1cccc(C#N)c1)n1cc(Cl)cc(C(N)=O)c1=N is reported as 98% (cell-free assay, competition with immobilised ligand; 1 µM).
O=C1NC(=O)c2cc(Nc3ccc(F)cc3)c(Nc3ccc(F)cc3)cc21 has a remaining signal of 101% (cell-free assay; 0.5 µM).
O=C(NS(=O)(=O)c1ccc(NCC2CCOCC2)c([N+](=O)[O-])c1)c1ccc(N2CCN(Cc3ccc(C(F)(F)F)cc3-c3ccc(Cl)cc3)CC2)cc1Oc1cnc2[nH]ccc2c1 gave a remaining binding of 74% (cell-free assay, competition with immobilised ligand; 1 µM).
CN1CCc2cc(Nc3ncc(C4CC4)c(NCCCNC(=O)C4CCC4)n3)ccc2C1 has a remaining activity of 1% (enzyme activity, inhibitor, radiometric; 1 µM).
For O=C1CCc2cc(Nc3cc(OC4CCOCC4)c([N+](=O)[O-])cc3Cl)ccc2N1, the remaining binding was 100% (cell-free assay, competition with immobilised ligand; 1 µM).
With CN1CC(Oc2cnc(C#N)cc2-c2ccn3nc(NC(=O)C4CC4)cc3c2)C1 the inhibition was 3% (enzyme activity, inhibitor; 1 µM).
Nc1ncnc2occ(-c3ccc(NC(=O)Nc4cc(C(F)(F)F)ccc4F)cc3)c12 has a remaining signal of 23% (cell-free assay, inhibitor; 20 µM).
COc1cc2ncnc(Nc3ccc(Oc4ccccc4)c(C)c3C)c2cc1OC has an inhibition of 0% (enzyme activity, inhibitor; 1 µM).
CCN1CCN(Cc2ccc(NC(=O)c3ccc(C)c(Oc4ccnc5[nH]ccc45)c3)cc2C(F)(F)F)CC1 has an inhibition of -24.4% (target engagement in cells, inhibitor, chemoproteomics; Huh-7; 10 µM).
For N#CCCc1ccc2c(c1)-c1[nH]c3ccc([N+](=O)[O-])cc3c1CC(=O)N2, the remaining signal was 83.7% (cell-free assay; 0.5 µM).
CN(C)C1CCN(CC#Cc2nn(C3CCCC3)c3nc(NCc4ccccc4)ncc23)C1 (centres unmarked) has an inhibition of 10% (enzyme activity, inhibitor, FRET; 10 µM).
With CCN(CC)CCNC(=O)c1c(C)[nH]c(/C=C2\C(=O)Nc3ccc(F)cc32)c1C the inhibition was 88% (enzyme activity, inhibitor; 10 µM).
NS(=O)(=O)c1ccc(CNc2ccnc(Nc3cccc(CN4CCOCC4)c3)n2)cc1 gave a remaining activity of 33% (enzyme activity, inhibitor, radiometric; 1 µM).
O=C1Nc2ccc(Cl)cc2C1=Cc1cc(Cl)c(O)c(Cl)c1 gave a remaining signal of 86.8% (cell-free assay; 0.5 µM).
For Cc1cc(NC(=O)c2cccc3cc(-c4cccc5[nH]nc(N)c45)ccc23)ccc1F, the activity vs control was 109% (enzyme activity, inhibitor; 0.1 µM).
For O=C(Nc1cccc(Nc2ncc(Br)c(NCCc3cnc[nH]3)n2)c1)N1CCCC1, the remaining activity was 10% (enzyme activity, inhibitor, radiometric; 1 µM).
FC(F)(F)Oc1cccc(-c2cnc3ccc(-c4ccncc4)nn23)c1 has an activity vs control of 92% (enzyme activity, inhibitor, radiometric; 1 µM).
With O=C(O)c1cc(-c2ccc(C3CCNCC3)cc2)c2ccc(-c3ccc(C(F)(F)F)cc3)cc2c1 the remaining binding was 80% (cell-free assay, competition with immobilised ligand; 1 µM).
Cc1nn(CC(F)(F)F)cc1Nc1ncc(C2CC2)c(NCCc2c[nH]cn2)n1 gave a remaining activity of 81% (enzyme activity, inhibitor, radiometric; 1 µM).
The remaining binding of COCCOc1nc(-c2ccc(Cl)nc2)nc2c1CN(C(=O)c1ncn3ccccc13)CC2 is reported as 68% (cell-free assay, competition with immobilised ligand; 0.1 µM).
Cc1ccc(Nc2nccc(N(C)c3ccc4c(C)n(C)nc4c3)n2)cc1S(N)(=O)=O has an inhibition of 46% (enzyme activity, inhibitor; 10 µM).
CN(c1ncccc1CNc1nc(Nc2ccc3c(c2)CC(=O)N3)ncc1C(F)(F)F)S(C)(=O)=O gave an inhibition of 73.7% (enzyme activity, inhibitor; 1 µM).
The inhibition of CNC(=O)c1cc(Oc2ccc(NC(=O)Nc3ccc(Cl)c(C(F)(F)F)c3)cc2)ccn1 is reported as 16% (enzyme activity, inhibitor; 0.3 µM).
Cc1nn(CC(F)(F)F)cc1Nc1ncc(C2CC2)c(NCc2ccc(S(N)(=O)=O)cc2)n1 gave a remaining activity of 10% (enzyme activity, inhibitor, radiometric; 1 µM).
For COc1cccc2c(NCc3ccccc3)nc(-n3c(N)nc4ccccc43)nc12, the inhibition was -11.4% (target engagement in cells, inhibitor, chemoproteomics; 20 mM).
NS(=O)(=O)c1ccc(CNc2nc(Nc3cccc(NC(=O)N4CCCC4)c3)ncc2C2CC2)cc1 gave a remaining activity of 6% (enzyme activity, inhibitor, radiometric; 1 µM).
CN(C)C(=O)Cn1cc(-c2nc(C3(c4ccc(-c5cnc(N)nc5)cc4)CC3)no2)cn1 has a remaining binding of 87% (cell-free assay, competition with immobilised ligand; 1 µM).
For Cc1nn(CC(F)(F)F)cc1Nc1nccc(NCCCNC(=O)C2CCC2)n1, the remaining activity was 61% (enzyme activity, inhibitor, radiometric; 1 µM).
The remaining binding of O=C(NCCCC1CCCCC1)c1ccc(CNC(=O)c2cnn(-c3ccccc3)c2C(F)(F)F)cc1 is reported as 100% (cell-free assay, competition with immobilised ligand; 0.1 µM).
The remaining activity of O=C(NCCCNc1ccnc(Nc2cccc(NC(=O)N3CCCC3)c2)n1)C1CCC1 is reported as 36% (enzyme activity, inhibitor, radiometric; 1 µM).
For CO[C@@H](C)c1c(Nc2ccc([C@@H](N(C)C(=O)C3CCS(=O)(=O)CC3)C(F)(F)F)cc2)cnc2cc(Cl)nn12, the remaining binding was 77% (cell-free assay, competition with immobilised ligand; 1 µM).
